RGS4 pot = RGS4 potentiation or activation; HEK293 M3R/inducible RGS4, carbachol calcium flux Fluo4; hits give low values; B-score at 10 µM; 0.92% of 310,000 active;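 active = B-score of the integrated calcium signal more than 4 SD below the library mean, with starting fluorescence not abnormally high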;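 note: negative B-score means reduced calcium response which marks RGS4 activation or potentiation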
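test system = HEK293 cells with stable M3R and inducible RGS4 | schedule = recording 10 s baseline at 1 Hz, 100 s post-agonist | technique = Fluo4-AM (2 µM) calcium-flux fluorescence, kinetic read | measure = Agonist-evoked peak-minus-minimum fluorescence over baseline, integrated ratio, B score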
RGS4 inh = human RGS4 inhibition. P49798. HEK293 M3R/RGS4 inducible, Fluo-4 calcium flux; hits give high values; triggered by carbachol at its EC20. B-score at 10 µM. 0.45% of 310,000 active. AID 463165;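 active = B-score, a plate-corrected calcium signal, over three deviations above library mean, with baseline fluorescence within five deviations of library mean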;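 note: RGS4 expression induced by doxycycline in cells with stable M3 receptor; B-score is computed from the integrated fluorescence ratio over baseline after carbachol; higher B-score means a larger calcium signal and so more RGS4 inhibition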
Target sequence (P49798 whole entry, looked up): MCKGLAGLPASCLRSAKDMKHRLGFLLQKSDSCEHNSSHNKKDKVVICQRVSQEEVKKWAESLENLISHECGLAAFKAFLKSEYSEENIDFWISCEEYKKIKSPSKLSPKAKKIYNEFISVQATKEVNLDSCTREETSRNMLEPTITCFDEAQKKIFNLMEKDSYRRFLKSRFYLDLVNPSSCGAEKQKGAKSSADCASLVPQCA
MrgX1 agonist = agonists of human MrgX1 receptor; 0.44% of 310,000 active; AID 588627; Q96LB2; B-score at 10 µM; MrgX1-HEK293 cells, Fluo-4 calcium fluorescence, agonist mode; hits give high values;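 active = calcium response B-score plate-corrected fluorescence ratio at least 3 library SD, with starting fluorescence B-score inside 5 SD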
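Test system: HEK293 cells stably expressing human MrgX1 receptor; Input: fifteen thousand cells per well; Dosing: compound delivered in addition one of three; Schedule: overnight seeding, then 1 h dark dye loading; Technique: Fluo-4 NW calcium fluorescence; Measure: B-scored fluorescence response ratio; Controls: positive and negative controls per plate.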
MrgX1 PAM = allosterically activates human MrgX1 receptor signaling; MrgX1-HEK293, Fluo-4 calcium flux, FDSS; hits give high values; B-score at 10 µM; 0.63% of 310,000 active; Q96LB2;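 active = plate-corrected calcium response at least 3 library SD above typical, normal starting fluorescence, not activating the receptor alone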;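 note: compound read alongside a low EC10 to EC30 dose of BAM8-22 agonist; peak minus trough fluorescence over baseline measured at the second addition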
Kir21 inh = Kir2.1 (mouse) channel inhibition; 0.85% of 310,000 active; HEK293-Kir2.1, FluxOR thallium flux fluorescence; hits give low values; B-score at 10 µM; P35561;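 active = fluorescence ratio B-score at or below minus 3 SD of library scores, with starting-brightness B-score within 2 SD, cut at about -4.2 in these data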;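 note: channel flux triggered by added potassium and thallium sulfate stimulus; B-score of peak minus minimum fluorescence over baseline after thallium stimulus; more negative B-score means stronger Kir2.1 block with less thallium influx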
Target sequence (P35561 whole entry, looked up): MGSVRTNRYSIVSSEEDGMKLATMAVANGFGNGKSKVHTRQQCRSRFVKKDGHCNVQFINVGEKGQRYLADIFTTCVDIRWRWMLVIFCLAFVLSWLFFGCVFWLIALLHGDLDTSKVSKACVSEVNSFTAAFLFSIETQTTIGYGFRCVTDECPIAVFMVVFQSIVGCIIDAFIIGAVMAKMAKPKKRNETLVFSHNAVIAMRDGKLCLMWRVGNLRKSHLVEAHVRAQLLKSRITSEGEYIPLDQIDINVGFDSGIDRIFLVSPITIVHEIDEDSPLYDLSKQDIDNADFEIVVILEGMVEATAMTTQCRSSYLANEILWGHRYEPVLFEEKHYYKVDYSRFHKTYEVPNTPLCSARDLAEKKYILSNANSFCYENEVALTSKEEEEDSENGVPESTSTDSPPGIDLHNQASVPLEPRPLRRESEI
MrgX1 antagonist = blocks BAM8-22 activation of human MrgX1 receptor | Q96LB2 | B-score at 10 µM | MRGX1-HEK293 calcium flux, Fluo-4, BAM8-22 antagonism; hits give low values | 1.3% of 310,000 active;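 active = calcium-response B-score plate-corrected more than 3 library SD below zero, starting fluorescence within 5 deviations, no agonist response on first addition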;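 note: peak minus trough fluorescence over baseline after final BAM8-22 challenge near maximal dose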
MrgX1 ag confirm = reconfirmed activator of human MrgX1 receptor signaling; shares compounds with MrgX1 agonist; MrgX1-HEK293, Fluo-4 calcium fluorescence, FDSS; 78% of 600 active; activation, % at 10 µM;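 active = calcium signal rise, corrected for plate position, at least 3 library SD high, with starting brightness within 5 such deviations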
HEK293 Ca flux = activity in parental HEK293 cells lacking MrgX1; AID 624111; shares compounds with MrgX1 antagonist; fluorescence ratio F(max-min)/F0 at 10 µM; 2% of 4,000 active; Fluo-4 calcium fluorescence, FDSS;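 active = duplicate-averaged calcium fluorescence ratio at least three times the standard deviation of buffer wells, a nonspecific response in parental cells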
HEK293 Ca counter = MrgX1 allosteric activator counter-screen hit in parental HEK293 cells; shares compounds with MrgX1 antagonist; parental HEK293 calcium flux, Fluo-4 fluorescence ratio; hits give high values; fluorescence ratio F(max-min)/F0 at 10 µM; 0.4% of 4,000 active; AID 624114;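 active = calcium fluorescence ratio, averaged over duplicates, at least 3 SD of the buffer-well ratio, meaning a nonspecific response in receptor-free cells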;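 note: untransfected parental HEK293 lacking MrgX1 used as counterscreen for MrgX1 allosteric activators; fluorescence change taken during the second addition on a kinetic imager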
HEK293 Ca cntr2 = activity in parental HEK293 cells lacking MrgX1 receptor | 8.7% of 4,000 active | Fluo-4 calcium fluorescence (FDSS); hits give high values | fluorescence ratio F(max-min)/F0 at 10 µM | shares compounds with MrgX1 antagonist;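 active = calcium fluorescence ratio at least three times the spread of buffer wells, meaning a non-specific response in parental cells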
Numbers without * were called inactive. Most compounds without a hit are left out; they make up all but 4.1% or so of the library.

How did COc1ccc(-c2[nH]c(-c3ccccc3)nc2SCC(=O)NC2CCCC2)cc1 do in these assays?
RGS4 pot: inactive; RGS4 inh: inactive; MrgX1 agonist: 29*; MrgX1 PAM: inactive; Kir21 inh: -0.21; MrgX1 antagonist: inactive; MrgX1 ag confirm: 208%*; HEK293 Ca flux: inactive; HEK293 Ca counter: inactive; HEK293 Ca cntr2: 46*

How did O=C1c2ccccc2C(=O)N1CC(=O)N1c2ccccc2Sc2ccc(C(F)(F)F)cc21 do in these assays?
RGS4 pot: inactive; RGS4 inh: inactive; MrgX1 agonist: inactive; MrgX1 PAM: inactive; Kir21 inh: 0.06; MrgX1 antagonist: inactive

What do the screens show for `Cc1ccc(Cn2c(N)nc3ccccc32)cc1`?
RGS4 pot: inactive; RGS4 inh: inactive; MrgX1 agonist: 30*; MrgX1 PAM: inactive; Kir21 inh: 0.02; MrgX1 antagonist: inactive; MrgX1 ag confirm: 78%*; HEK293 Ca flux: inactive; HEK293 Ca counter: inactive; HEK293 Ca cntr2: inactive

What do the screens show for `Cc1cccc(-n2ncc3c(Nc4ccc(F)cc4)ncnc32)c1`?
RGS4 pot: inactive; RGS4 inh: inactive; MrgX1 agonist: inactive; MrgX1 PAM: inactive; Kir21 inh: 2.5; MrgX1 antagonist: inactive

Results for Cc1ccc(-c2ccc(C3C(C#N)=C(N)Oc4n[nH]c(C)c43)o2)cc1 (centres undefined) ?
RGS4 pot: inactive; RGS4 inh: inactive; MrgX1 agonist: 37*; MrgX1 PAM: inactive; Kir21 inh: -1.1; MrgX1 antagonist: inactive; MrgX1 ag confirm: 129%*; HEK293 Ca flux: inactive; HEK293 Ca counter: inactive; HEK293 Ca cntr2: inactive

How did CCOc1ccc(C(C)=O)cc1CSC(=N)N do in these assays?
RGS4 pot: inactive; RGS4 inh: inactive; MrgX1 agonist: 30*; MrgX1 PAM: inactive; Kir21 inh: 0.36; MrgX1 antagonist: inactive; MrgX1 ag confirm: 164%*; HEK293 Ca flux: inactive; HEK293 Ca counter: inactive; HEK293 Ca cntr2: inactive

What do the screens show for `Cc1cccc2c1Sc1ccccc1CC2=O`?
RGS4 pot: inactive; RGS4 inh: inactive; MrgX1 agonist: 33*; MrgX1 PAM: inactive; Kir21 inh: 1.9; MrgX1 antagonist: inactive; MrgX1 ag confirm: 113%*; HEK293 Ca flux: inactive; HEK293 Ca counter: inactive; HEK293 Ca cntr2: inactive

How did O=c1c2cc(Br)ccc2nc(-c2cccc(C(F)(F)F)c2)n1O do in these assays?
RGS4 pot: inactive; RGS4 inh: inactive; MrgX1 agonist: 119*; MrgX1 PAM: inactive; Kir21 inh: 0.13; MrgX1 antagonist: inactive; MrgX1 ag confirm: 620%*; HEK293 Ca flux: inactive; HEK293 Ca counter: inactive; HEK293 Ca cntr2: 144*

What do the screens show for `CN1CCN(CCCNC(=O)CCCOc2cc(=O)n(C)c3ccccc23)CC1`?
RGS4 pot: inactive; RGS4 inh: inactive; MrgX1 agonist: inactive; MrgX1 PAM: inactive; Kir21 inh: 0.01; MrgX1 antagonist: inactive

How did O=C(Nc1ccc2nc(-c3ccco3)c(-c3ccco3)nc2c1)N1CCCCCC1 do in these assays?
RGS4 pot: inactive; RGS4 inh: inactive; MrgX1 agonist: inactive; MrgX1 PAM: inactive; Kir21 inh: -0.15; MrgX1 antagonist: inactive

How did NC(=Nc1ccc(Cl)cc1)c1ccccc1 do in these assays?
RGS4 pot: inactive; RGS4 inh: inactive; MrgX1 agonist: 90*; MrgX1 PAM: inactive; Kir21 inh: 0.61; MrgX1 antagonist: inactive; MrgX1 ag confirm: 280%*; HEK293 Ca flux: inactive; HEK293 Ca counter: inactive; HEK293 Ca cntr2: 55*

How did COc1cc(-c2noc(C)c2C#Cc2nccn2C)cc(OC)c1OC do in these assays?
RGS4 pot: inactive; RGS4 inh: inactive; MrgX1 agonist: inactive; MrgX1 PAM: inactive; Kir21 inh: -0.1; MrgX1 antagonist: inactive

How did Cc1ccccc1-n1sc2cc(F)ccc2c1=O do in these assays?
MrgX1 agonist: 40*; MrgX1 PAM: inactive; MrgX1 antagonist: inactive; MrgX1 ag confirm: 303%*; HEK293 Ca flux: inactive; HEK293 Ca counter: inactive; HEK293 Ca cntr2: 66*

How did c1ccc(CNc2ncnc3scc(-c4cccs4)c23)nc1 do in these assays?
RGS4 pot: inactive; RGS4 inh: inactive; MrgX1 agonist: 27*; MrgX1 PAM: inactive; Kir21 inh: -0.2; MrgX1 antagonist: inactive; MrgX1 ag confirm: 160%*; HEK293 Ca flux: inactive; HEK293 Ca counter: inactive; HEK293 Ca cntr2: inactive

How did Cc1[nH]n(-c2ccccc2)c(=O)c1C(=O)c1ccc(Cl)cc1 do in these assays?
RGS4 pot: inactive; RGS4 inh: inactive; MrgX1 agonist: 37*; MrgX1 PAM: inactive; Kir21 inh: -0.17; MrgX1 antagonist: inactive; MrgX1 ag confirm: 116%*; HEK293 Ca flux: inactive; HEK293 Ca counter: inactive; HEK293 Ca cntr2: inactive

How did CCOC(=O)c1ccc(N2C(=O)C3C(C2=O)C(C(=O)c2ccc(Cl)cc2)N2CCCC32)cc1 (centres undefined) do in these assays?
RGS4 pot: inactive; RGS4 inh: inactive; MrgX1 agonist: 43*; MrgX1 PAM: inactive; Kir21 inh: -1.5; MrgX1 antagonist: inactive; MrgX1 ag confirm: inactive; HEK293 Ca flux: inactive; HEK293 Ca counter: inactive; HEK293 Ca cntr2: 52*

Results for Cc1sc(NC(=O)c2ccccc2F)c(CN2CCCCC2C)c1C (centres undefined) ?
RGS4 pot: inactive; RGS4 inh: inactive; MrgX1 agonist: inactive; MrgX1 PAM: inactive; Kir21 inh: -2.1; MrgX1 antagonist: inactive

What do the screens show for `O=C(COc1cc(Cl)c(Cl)cc1Cl)Nc1cccc(O)c1`?
RGS4 pot: inactive; RGS4 inh: inactive; MrgX1 agonist: inactive; MrgX1 PAM: inactive; Kir21 inh: 0.69; MrgX1 antagonist: inactive

What do the screens show for `COC(=O)[C@@H]1CCCN1Cc1nc(Cc2ccccc2F)no1`?
RGS4 pot: inactive; RGS4 inh: inactive; MrgX1 agonist: inactive; MrgX1 PAM: inactive; Kir21 inh: 0.07; MrgX1 antagonist: inactive

Compound activity deposited in PubChem by Johns Hopkins Ion Channel Center.
